Measured values published in publication PMC6910256 (Journal of photochemistry and photobiology. A, Chemistry, 2019).
Like-named read-outs stand apart in the source and are kept apart here.

Columns and labels:
[1] = molecular target: T1, DUSP5 PD (Homo sapiens, UniProt Q16690); assay: Reaction progress curve analysis of irreversible DUSP5 PD inactivation; type: biochemical; conditions: for fold less effective than merbromin (time-dependent inhibition): absence of DTT
T1 sequence (Q16690 178-319 limits assumed): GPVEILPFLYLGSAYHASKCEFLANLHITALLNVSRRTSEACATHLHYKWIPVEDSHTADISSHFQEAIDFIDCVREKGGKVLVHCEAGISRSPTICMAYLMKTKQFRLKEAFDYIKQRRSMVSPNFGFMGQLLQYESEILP

[2] = molecular target: T1, DUSP5 PD; assay: Spectral analysis of other xanthene dyes binding to DUSP5 PD protein; conditions: 4 μM compound, 4 μM protein
In short: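 Each test compound at 4 μM in assay buffer, without or with 1 mM DTT, in 2 mL quartz cuvettes. Absorbance was scanned at 1 nm intervals from 400 to 600 nm. DUSP5 PD was then added to a final 4 μM and the sample rescanned. Blanks were buffer with or without DTT, plus buffer with 4 μM protein. Spectra without protein were subtracted from spectra with protein to give difference spectra.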

[3] = molecular target: T1, DUSP5 PD; assay: DUSP5 phosphatase domain pNPP assay, IC50 from initial velocities; type: biochemical
In short: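 Recombinant DUSP5 phosphatase domain in 100 mM Tris, 100 mM NaCl, 5 mM MgCl2, pH 7.5, without or with 1 mM DTT, using 5 mM pNPP (near Km). Compound was serially diluted and enzyme added from a 25 μM stock. After 0, 30 or 60 min dark incubation, A405 was read every 30 s for 10 min at 25°C. Blank-subtracted slopes were normalised to vehicle controls and fitted to equation 2. Three or four trials of triplicate wells.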

[4] = molecular target: T2, GST-DUSP5 (full length DUSP5, pERK substrate) (Homo sapiens, UniProt Q16690); assay: In vitro ERK dephosphorylation Western blot assay; type: biochemical
T2 sequence (Q16690 1-384): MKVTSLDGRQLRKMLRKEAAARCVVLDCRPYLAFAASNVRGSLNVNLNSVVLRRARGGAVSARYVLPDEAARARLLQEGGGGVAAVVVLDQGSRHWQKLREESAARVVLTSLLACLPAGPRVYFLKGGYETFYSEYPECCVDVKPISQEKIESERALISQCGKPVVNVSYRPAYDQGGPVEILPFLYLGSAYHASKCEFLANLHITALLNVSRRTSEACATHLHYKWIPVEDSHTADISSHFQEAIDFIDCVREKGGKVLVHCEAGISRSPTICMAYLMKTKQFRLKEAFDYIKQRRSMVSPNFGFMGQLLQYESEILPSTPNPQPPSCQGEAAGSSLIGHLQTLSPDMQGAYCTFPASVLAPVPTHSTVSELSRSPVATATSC

[5] = Nephelometry; type: physicochemical; conditions: assay buffer pH 7.5 without vs with 1 mM DTT
In short: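 Aggregation was tested in 96-well plates using substrate-free assay buffer at pH 7.5, without or with 1 mM DTT. Serially diluted compound was added to give final concentrations of 1–100 μM or 1–300 μM, depending on compound.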

[6] = cited from earlier work
[7] = system: ulcerative hemangioma; conditions: topical use in the clinic; cited from earlier work
[8] = molecular target: T1, DUSP5 PD; assay: Steady-state competitive inhibition kinetics; type: biochemical; conditions: vs pNPP
In short: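 Initial DUSP5 PD velocities were measured across 3–81 mM pNPP and 0–30 μM test compound, in assay buffer with 1 mM DTT. The data were fitted globally to a steady-state competitive inhibition model (equation 5), giving Vmax, Km and Ki ± SE.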

[9] = molecular target: T3, GST-DUSP5 (Homo sapiens, UniProt Q16690); assay: Prestwick drug library pNPP enzyme assay screen; type: biochemical; conditions: 50 μM drug, 5 mM pNPP
T3 sequence (Q16690 178-319 limits assumed): T1 sequence (Q16690 178-319 limits assumed)

[10] = molecular target: T1, DUSP5 PD; assay: Incandescent bulb kinetic studies, noncompetitive inhibition models; type: biochemical
In short: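 DUSP5 PD (final 1 μM) in 100 mM Tris pH 7.5, 100 mM NaCl, 5 mM MgCl2, 1 mM DTT, precooled to 4°C. Incubated in glass tubes with test compound (1 mM aqueous stock, light-protected), either light-limited or under incandescent illumination. Substrate was 3, 9 or 27 mM pNPP, with pNPP-only background subtraction. Initial velocities came from linear fits of p-nitrophenolate (ε 18,000). Fits were global noncompetitive models: a single Ki (equation 6), or slope Kis and intercept Kii (equation 7).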

[11] = molecular target: T1, DUSP5 PD; assay: Binding of rose bengal to DUSP5 PD by UV-Vis spectral titration; conditions: read-out: Kd for binding to DUSP5; as printed in abstract/highlights
In short: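 Final protein was 0, 1.0, 2.0 and 3.0 μM with 1.08 μM compound, or 0–2.5 μM in 0.5 μM steps with 3.25 or 6.5 μM compound. Absorbance differences were fitted hyperbolically (equation 8) against total protein to obtain Absmax. Fractional absorbance was plotted versus total protein.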

[12] = molecular target: T1, DUSP5 PD; assay: LED illumination kinetic studies; type: biochemical; conditions: 555 nm LED, 30 min, 825 lux
In short: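 Samples of 4 mL containing 1 μM DUSP5 PD and 0, 1, 2 or 3.5 μM test compound were prepared at 20°C under <1 lux. They were then treated for 30 min, illuminated or light-shielded. Aliquots of 190 μL were started with pNPP (final 0, 3, 9, 27 mM), four replicates each, plated under <1 lux. A405 was read every 30 s for 10 min at 25°C. Initial velocities were globally fitted to the noncompetitive models (equations 6, 7).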

[13] = molecular target: T1, DUSP5 PD; assay: Headspace gas sparging kinetic studies; type: biochemical; conditions: 1 μM rose bengal, illuminated 15 min
In short: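 Borosilicate tubes held 4 mL assay buffer with 1 μM DUSP5 PD, without or with 1 μM test compound. They were prepared shielded from light, stoppered and kept on ice. Ultrapure air, nitrogen or oxygen was passed through the headspace at 2.5 L/min by needle. Controls: enzyme without compound under room air. After illumination, pNPP hydrolysis was read at 405 nm every 30 s for 10 min at 25°C in 96-well plates, background-subtracted and converted to p-nitrophenolate.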

[14] = with 1 mM DTT, summary of data sets (Table 2)
[15] = without DTT, summary of data sets (Table 2)
[16] = IC50 against DUSP5 PD activity, with 1 mM DTT, 30 min incubation, mean ± SD
[17] = IC50 against DUSP5 PD activity, with 1 mM DTT, 60 min incubation, mean ± SD
[18] = IC50 against DUSP5 PD activity, without DTT, 30 min incubation, mean ± SD
[19] = IC50 against DUSP5 PD activity, without DTT, 60 min incubation, mean ± SD
[20] = without DTT, fit shown in Fig. 5c/6c
[21] = without DTT, fit of kobs replot to equation 4 (Fig. 5c/6c)

Row | Compound | Inhibitor mechanism (irreversible inactivation) ([1]; with 1 mM DTT) | kinact/KI [1, 14] [M⁻¹ s⁻¹] | Inhibitor mechanism (irreversible inactivation) ([1]; without DTT) | kinact/KI [1, 15] [M⁻¹ s⁻¹] | spectral shift upon addition of DUSP5 PD protein ([2]; with 1 mM DTT) | spectral shift upon addition of DUSP5 PD protein ([2]; without DTT) | inhibitory activity with DUSP5 in library screen [9] | further results
1 | O=C1OC2(c3cc(Br)c(O)cc3Oc3cc(O)c(Br)cc32)c2ccccc21 [2’,7’-dibromofluorescein] | single-step | 0.84 ± 0.07 | single-step | 2.40 ± 0.48 | shifted slightly | shifted slightly | – | –
2 | O=C1OC2(c3cc(Cl)c(O)cc3Oc3cc(O)c(Cl)cc32)c2ccccc21 [2’,7’-dichlorofluorescein] | single-step | 0.14 ± 0.02 | single-step | 0.41 ± 0.06 | no spectral differences | no spectral differences | – | –
3 | O=C1OC2(c3ccccc31)c1cc(Br)c(O)c(Br)c1Oc1c2cc(Br)c(O)c1Br [Eosin Y, 2’,4’,5’,7’-tetrabromofluorescein] | single-step | 0.9 ± 0.13 | two-step | 6.06 ± 2.43 | not diminished | spectrally shifted | – | IC50 [3, 16]: > 100 µM; IC50 [3, 17]: > 100 µM; IC50 [3, 18]: 63.3 ± 6.9 µM; IC50 [3, 19]: 37.6 ± 4.5 µM; IC50 [4]: 12.7 ± 3 µM; Ki [1]: 43 µM; kinact [1]: 0.0002 s⁻¹; fold less effective than merbromin (time-dependent inhibition) [1]: roughly 10 fold; kinact/KI [1, 20]: 6.6 M⁻¹ s⁻¹; effect of DTT addition on compound aggregation [5]: little effect; LD50 [6]: > 10 mmol/kg; efficacy in ulcerative hemangioma patients [7]: showed efficacy
4 | O=C1OC2(c3ccccc31)c1cc(I)c(O)c(I)c1Oc1c2cc(I)c(O)c1I [Erythrosin B, 2’,4’,5’,7’-tetraiodofluorescein] | single-step | 4.13 ± 0.13 | single-step | 4.65 ± 0.71 | not diminished | spectrally shifted | – | fold less effective than merbromin (time-dependent inhibition) [1]: roughly 10 fold; steady-state inhibition mechanism [8]: competitive inhibitor
5 | CN1CCC2(C)c3cc(O)ccc3N(C)C12.O=C(O)/C=C/C(=O)O (centres unmarked) [Eseroline fumarate salt] | – | – | – | – | – | – | showed inhibitory activity | –
6 | O=C1OC2(c3ccc(O)cc3Oc3cc(O)ccc32)c2ccccc21 [Fluorescein] | – | – | – | – | no spectral differences | no spectral differences | – | IC50 [3]: > 300 µM; IC50 [3, 16]: > 300 µM; IC50 [3, 17]: > 300 µM; IC50 [3, 18]: > 300 µM; IC50 [3, 19]: > 300 µM; inhibition of DUSP5 PD activity ([3]; concentrations up to 300 μM): did not inhibit
7 | N[C@@H](Cc1ccc(O)c(O)c1)C(=O)O [Levodopa] | – | – | – | – | – | – | showed inhibitory activity | –
8 | CN(C)[C@@H]1C(O)=C(C(=O)NCNCCCC[C@H](N)C(=O)O)C(=O)[C@@]2(O)C(O)=C3C(=O)c4c(O)cccc4[C@@](C)(O)[C@H]3C[C@@H]12 [Lymecycline] | – | – | – | – | – | – | showed inhibitory activity | –
9 | O=C([O-])c1ccccc1-c1c2cc(Br)c(=O)cc-2oc2[c]([Hg+])c([O-])c(Br)cc12.[Na+].[Na+].[OH-] [Merbromin, 2’,7’-dibromo-5’-[hydroxy-mercurio]-fluorescein] | single-step | 6.22 ± 0.74 | two-step | 47.08 ± 4.66 | blunted | largest spectral shift | showed inhibitory activity | rank in secondary assay of pERK dephosphorylation among 8 screen hits ([4]; non-cell based western blot): most potent inhibitor; kinact/KI (slope of linear fit) ([1]; with 1 mM DTT, fit shown in Fig. 5c/6c): 6.0 M⁻¹ s⁻¹; kinact/KI (slope from the data fit) ([1]; with DTT, Fig. 5c): 6.0 M⁻¹; fold decrease of kinact/KI in the presence of DTT ([1]; with vs without DTT): 7.6 fold; Ki [1, 21]: 33 µM; kinact [1, 21]: 0.0014 s⁻¹; kinact/KI [1, 20]: 42.4 M⁻¹ s⁻¹; kinact/KI ([1]; without DTT, summary of data sets (Table 2), listed as merbromin): 47 M⁻¹ s⁻¹; effect of DTT addition on compound aggregation [5]: little effect
10 | COc1cc(NC(C)CCCN)c2ncccc2c1 (centres unmarked) [Primaquine diphosphate] | – | – | – | – | – | – | showed inhibitory activity | –
11 | CC[N+](C)(CC)CCC[n+]1c(-c2ccccc2)c2cc(N)ccc2c2ccc(N)cc21.[I-].[I-] [Propidium iodide] | – | – | – | – | – | – | showed inhibitory activity | –
12 | O=C(O)c1c(Cl)c(Cl)c(Cl)c(Cl)c1-c1c2cc(I)c(=O)c(I)c-2oc2c(I)c(O)c(I)cc12 [Rose Bengal, 4,5,6,7-tetrachloro-2’,4’,5’,7’-tetraiodofluorescein] | – | – | – | – | – | – | – | Kii, intercept inhibition constant (two Ki noncompetitive model, equation 7) ([10]; 15 min dark incubation): 2.25 ± 0.10 µM; Kii, intercept inhibition constant (two Ki noncompetitive model, equation 7) ([10]; 15 min light exposure): 0.55 ± 0.02 µM; steady-state inhibition mechanism ([10]; vs pNPP): noncompetitive inhibitor; Kd [11]: 0.69 µM; Ki of LED-illuminated samples relative to samples incubated in the dark [12]: about half; DUSP5 PD enzyme activity, oxygen-gassed vs other conditions [13]: significantly lower activities; DUSP5 PD enzyme velocity, nitrogen-gassed vs compressed air or oxygen [13]: significantly higher velocities
13 | O.O=C1C(O)=C(O)C(=O)C(O)=C1O [Tetrahydroxy 1,4-quinone monohydrate] | – | – | – | – | – | – | showed inhibitory activity | –
14 | Anthracin | – | – | – | – | – | – | showed inhibitory activity | –
15 | Cyanocobalamin | – | – | – | – | – | – | showed inhibitory activity | –
